In the library only some 2% were active in any assay of this set; here they are far more common.
ARFGAP1 inh: inhibitors of rat ARFGAP1; Q62848; Arfgap1-stimulated ARF1 GTP hydrolysis, GDP FP detection; inhibition, % at 16.5 µM; 0.26% of 360,000 active; AID 651572;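 active = inhibition above a per-plate limit, mean inhibition of low control wells plus 3 SD, cut at about 25% in these data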;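 note: 0% = DMSO wells with enzyme and 100% = wells lacking Arfgap1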
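Material: truncated rat Arfgap1 GAP domain; Incubation: compound-enzyme preincubation 20 min, reaction 120 min, detection 60 min, 25 °C; Read-out: percent inhibition of Arfgap1-stimulated GTP hydrolysis; Technique: FP, GDP Alexa 633 tracer displaced from anti-GDP antibody, 620/688 nm; Controls: No-Arfgap1 wells (100%) versus DMSO full-reaction wells (0%); Replication: single well per compound.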
MBD2 DNA inh: inhibitors of human MBD2 binding to methylated oligonucleotide | TR-FRET | inhibition, % at 4.4 µM | 0.31% of 370,000 active; in the data active = inhibition above about 13%
TCR-CD3 inh: blocks the human TCR-CD3 interaction; TAMRA-labeled TCR probe fluorescence, biochemical; inhibition, % at 9.4 µM; 0.37% of 360,000 active; AID 651800; in the data active = inhibition above about 19%;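 note: recombinant mutant TCR 2C K166C tagged with TAMRA read by polarization; 0% = receptor in buffer alone and 100% = receptor with positive control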
UHRF1 MBD2 ctr: human UHRF1 methylated DNA binding inhibitors; inhibition, % at 4.4 µM; 0.75% of 370,000 active; UHRF1 binding to methylated oligo, TR-FRET; AID 687016; in the data active = inhibition above about 21%;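 note: UHRF1 SRA domain binding a hemimethylated CpG hairpin DNA probe; 0% = median of test compound wells and 100% = reference inhibitor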
Target sequence (Q96T88 whole entry, looked up, the tested form may be a part): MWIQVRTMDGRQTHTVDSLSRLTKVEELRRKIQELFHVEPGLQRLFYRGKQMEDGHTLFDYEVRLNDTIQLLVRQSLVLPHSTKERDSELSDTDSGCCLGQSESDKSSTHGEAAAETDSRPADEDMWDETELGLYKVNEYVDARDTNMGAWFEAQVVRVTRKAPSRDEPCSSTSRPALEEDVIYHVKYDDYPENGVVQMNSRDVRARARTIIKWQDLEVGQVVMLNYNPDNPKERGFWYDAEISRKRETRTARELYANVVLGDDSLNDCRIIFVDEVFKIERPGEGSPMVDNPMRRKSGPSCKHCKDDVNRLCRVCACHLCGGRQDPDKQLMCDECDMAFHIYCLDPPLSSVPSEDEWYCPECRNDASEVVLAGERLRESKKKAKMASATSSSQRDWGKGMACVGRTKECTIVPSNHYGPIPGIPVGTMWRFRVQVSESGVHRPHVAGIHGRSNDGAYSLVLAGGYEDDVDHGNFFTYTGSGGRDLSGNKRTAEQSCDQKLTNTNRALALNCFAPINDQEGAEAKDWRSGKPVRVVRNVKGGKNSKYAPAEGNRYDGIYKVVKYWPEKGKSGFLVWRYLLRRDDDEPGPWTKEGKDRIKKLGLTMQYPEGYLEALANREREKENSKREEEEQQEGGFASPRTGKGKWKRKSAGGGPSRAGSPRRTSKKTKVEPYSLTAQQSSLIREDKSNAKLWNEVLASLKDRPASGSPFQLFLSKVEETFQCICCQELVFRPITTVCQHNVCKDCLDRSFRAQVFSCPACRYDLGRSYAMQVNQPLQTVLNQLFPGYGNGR
LEDGF integ inh: blocks HIV-1 LEDGF/p75-dependent DNA integration; TR-FRET IN-LEDGF/p75 DNA integration, Eu/Cy5; inhibition, % at 3.7 µM; 0.64% of 370,000 active;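 active = inhibition above the screen-wide mean plus 3 SD, cut at about 13% in these data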;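 note: signal is the Cy5 over europium emission ratio at 671 and 618 nm; 0% = plate median of compound wells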
ASAP1 GAP inh: blocks human ASAP1-stimulated Arf1 GTP hydrolysis; GDP FP detection; inhibition, % at 16.5 µM; AID 624377; 0.19% of 360,000 active; in the data active = inhibition above about 25%;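 note: 0% = vehicle with enzyme and substrate and 100% = no enzyme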
IN multimer up: counter-screen for LEDGF/p75 integration inhibitors: HIV-1 integrase multimerization activators; 17% of 2,000 active; activation, % at 7.7 µM; shares compounds with LEDGF integ inh; TR-FRET HIV-1 integrase multimerization, biochemical; AID 1053131; in the data active = activation above about 8.9%
TR-FRET interf: optically interferes with TR-FRET readout in LEDGF counter-screen | shares compounds with LEDGF integ inh | TR-FRET optical interference counterscreen, HIV-1 IN multimerization | inhibition, % at 7.7 µM | 2,000 tested, under 10 active | AID 1053135;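 active = inhibition above the mean over all tested compounds plus 3 SD, which no compound reached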;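 note: 0% = integrase with antibodies and DMSO and 100% = antibodies without integrase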
LEDGF integ conf: LEDGF/p75-dependent HIV-1 integration inhibition, confirmation; shares compounds with LEDGF integ inh; TR-FRET LEDGF/p75-dependent HIV-1 integration, biochemical; inhibition, % at 3.7 µM; 36% of 2,000 active; in the data active = inhibition above about 14%
* = called active by the depositor; . = no result shown; + = active, no number.

SMILES | ARFGAP1 inh | MBD2 DNA inh | TCR-CD3 inh | UHRF1 MBD2 ctr | LEDGF integ inh | ASAP1 GAP inh | IN multimer up | TR-FRET interf | LEDGF integ conf
COc1ccc(-c2csc3nc(C(C)(C)C)oc(=O)c23)cc1OC | -11 | -3 | -6 | 4 | 16* | 22 | 7 | -27 | 8
CCOC(=O)[C@@H]1[C@H]2COc3ccc(Br)cc3[C@@H]2N2C(=O)N(c3ccc(Cl)cc3)C(=O)[C@@]12C | 1 | -1 | 1 | 0 | 0 | 19 | . | . | .
CSc1ccc(/C=N\Nc2nncn2N)cc1 | 5 | 3 | -4 | 15 | 40* | -1 | -1 | 3 | -5
O=C(CCN1CCOCC1)N1c2ccccc2Sc2ccc(Cl)cc21 | -4 | 4 | -3 | 1 | 17* | 1 | -2 | 9 | 3
COc1ccc(CNc2ccc([N+](=O)[O-])cc2C)cc1 | 2 | -2 | -1 | 4 | 0 | -7 | . | . | .
N#C/C(=C\c1ccc(O)c(O)c1)C(=O)N1CCCC1 | 0 | -6 | 8 | -1 | 2 | 8 | . | . | .
COc1ccc2nc(NC(=S)N(C)C)sc2c1 | -10 | -8 | 5 | -5 | 17* | 14 | 2 | -12 | 16*
COc1cc(NC(=O)CN2CCCCCC2)cc(OC)c1 | 4 | 0 | 4 | -1 | 19* | 4 | 1 | -2 | -11
O=C(NCCc1ccccc1Cl)C1CCC(=O)N(Cc2ccc(Cl)cc2)C1 (stereo not given) | 5 | -3 | 12 | 1 | 1 | 4 | . | . | .
O=C(c1ccccc1)c1ccc2nc(-c3ccco3)c(-c3ccco3)nc2c1 | -8 | -3 | 13 | -4 | 18* | -2 | 2 | -6 | 35*
O=C(COC(=O)c1cnccn1)NCCc1ccc(Cl)cc1 | -2 | 2 | -6 | 0 | -8 | -9 | . | . | .
CCOC(=O)N1CCN(C(C(=O)NC2CCCC2)c2cccc(OC)c2OC)CC1 (stereo not given) | -11 | -3 | 5 | -2 | -2 | -1 | . | . | .
O=C1/C(=C\c2ccco2)SC(=S)N1c1ccccc1 | 4 | 5 | 1 | 14 | 21* | -6 | 3 | -17 | 21*
Cc1cc2c(N)cccc2nn1 | -3 | 9 | + | 45* | 73* | 0 | 8 | -28 | 78*
Cc1c(C)n(Cc2ccc(-c3ccccc3C(=O)O)cc2)c2ccc(C(=O)N[C@@H](C)c3ccc([N+](=O)[O-])cc3)cc12 | . | 7 | . | 1 | 1 | . | . | . | .
Cn1nc(C(F)(F)F)c(-c2cccc(C(F)(F)F)c2)c1NC(=O)CSCC(=O)O | -3 | 1 | -6 | 1 | -2 | 1 | . | . | .
COC/C=C/C1=CC2=CC(=O)C(C)(OC(=O)c3cnc4ccccc4n3)C(=O)C2=CN1Cc1ccccc1 (stereo not given) | -9 | -7 | 8 | -3 | 15* | -11 | 4 | -14 | 11
O=C(Nc1cccc([N+](=O)[O-])c1)c1cccc(C(=O)Nc2cccc([N+](=O)[O-])c2)c1 | 8 | 1 | -1 | 0 | 3 | -1 | . | . | .
O=C(O)/C(=C\c1ccco1)NC(=O)c1cccc2ccccc12 | -4 | 13 | -2 | 21* | 29* | 2 | 3 | -17 | 7
CCCNC(=O)C1(C)CCCN(C(=O)c2cc(C)nn2C(C)(C)C)C1 (stereo not given) | 9 | 6 | -7 | 0 | 28* | -9 | -4 | 18 | 0
COc1ccc(S(=O)(=O)N2CCOCC2)cc1C(=O)Nc1cc(C)on1 | 8 | 3 | -4 | 1 | 86* | -5 | 1 | -4 | 0
COc1cc(-c2cc(=O)c3c(O)c(OC)c(OC)c(O)c3o2)ccc1O | 6 | -1 | 12 | -3 | 25* | -2 | 27* | -136 | 22*
CCOC(=O)c1c(N)n(CCOC(=O)c2cccs2)c2nc3ccccc3nc12 | -1 | 6 | -5 | 12 | 33* | 7 | 1 | -3 | -3
CC(C)C[C@H]1COc2cccc(F)c2S(=O)(=O)N1Cc1cn(Cc2ccc(F)cc2)nn1 | . | -3 | . | -2 | 7 | . | . | . | .
O=C(NN1C(=O)/C(=C/c2ccc(O)c(O)c2)SC1=S)c1ccccc1 | 1 | -1 | -65 | -3 | 30* | -1 | 12* | -42 | 54*
SMILES | ARFGAP1 inh | MBD2 DNA inh | TCR-CD3 inh | UHRF1 MBD2 ctr | LEDGF integ inh | ASAP1 GAP inh | IN multimer up | TR-FRET interf | LEDGF integ conf
CCc1ccc(N2C=C(C(=O)OC)C(c3cccc4ccccc34)C(C#N)=C2N)cc1 (stereo not given) | -2 | 9 | -4 | 7 | 22* | 3 | 1 | -3 | 4
COc1cc(NC(=O)[C@H]2O[C@@H](n3cnc4c(N)ncnc43)[C@H](O)[C@@H]2O)cc(OC)c1OC | 5 | -2 | 4 | 0 | 5 | -3 | . | . | .
CCOc1cc(/C=C2\C(=O)N(Cc3ccco3)C(C)=C2C(=O)OC)ccc1O | 15 | -9 | 15 | 1 | 14* | 10 | 1 | -5 | -4
COc1ccc(S(=O)(=O)N2CCC3CC2c2c(-c4ccc(C(F)(F)F)cc4)cccc23)cc1 (stereo not given) | 2 | -1 | 0 | 0 | -1 | -3 | . | . | .
C=CCc1cccc2cc(C(=O)NCCOC)c(=O)oc12 | 5 | -2 | -9 | 0 | 0 | 6 | . | . | .
CCOC(=O)c1c(C)[nH]c(C(=O)COC(=O)c2ccncc2)c1C | 3 | 0 | 2 | 1 | 4 | 15 | . | . | .
CC(C)CC1=NN2C(=N)/C(=C\c3coc4ccccc4c3=O)C(=O)N=C2S1 | -9 | -3 | -2 | -13 | 26* | -6 | 0 | -1 | 23*
COc1cc(C(C(=O)NCC2CCCO2)N(C(=O)Cn2nnc3ccccc32)c2ccc(OC)c(OC)c2)ccc1O (stereo not given) | 4 | 9 | -3 | -1 | 42* | -6 | 1 | -5 | 3
Cn1nnnc1SCC(=O)N1CCN(c2ccc(Cl)cc2)CC1 | -8 | 2 | 5 | -1 | 57* | -2 | 1 | -3 | 2
C/C(=N\NC(=O)c1ccccc1[N+](=O)[O-])c1ccc(Br)s1 | 4 | 2 | -3 | 2 | 59* | 4 | -1 | 4 | -7
O=C(OCC(=O)N1CCCc2ccccc21)c1ccc(Br)o1 | 7 | -5 | 6 | -1 | -2 | 7 | . | . | .
CC(C)C[C@H]1CNC(=O)C(=O)N1C[C@H](Cc1ccc(O)cc1)NC(=O)Cc1ccccc1 | 13 | 4 | -5 | 3 | 75* | -11 | 1 | -3 | -5

Compound activity (PubChem BioAssay)
